According to ChEMBL document CHEMBL1124914, “Novel inhibitors of human renin. Cyclic peptides based on the tetrapeptide sequence Glu-D-Phe-Lys-D-Trp” (J Med Chem, 1990):
Active and inactive are the calls of the source. The calls are words filed in the database; no cut-off is given here.

Experiments:
Renin = molecular target: T1, Renin (Homo sapiens, UniProt P00797); assay: Inhibitory activity against human renin
T1 sequence (P00797 whole entry): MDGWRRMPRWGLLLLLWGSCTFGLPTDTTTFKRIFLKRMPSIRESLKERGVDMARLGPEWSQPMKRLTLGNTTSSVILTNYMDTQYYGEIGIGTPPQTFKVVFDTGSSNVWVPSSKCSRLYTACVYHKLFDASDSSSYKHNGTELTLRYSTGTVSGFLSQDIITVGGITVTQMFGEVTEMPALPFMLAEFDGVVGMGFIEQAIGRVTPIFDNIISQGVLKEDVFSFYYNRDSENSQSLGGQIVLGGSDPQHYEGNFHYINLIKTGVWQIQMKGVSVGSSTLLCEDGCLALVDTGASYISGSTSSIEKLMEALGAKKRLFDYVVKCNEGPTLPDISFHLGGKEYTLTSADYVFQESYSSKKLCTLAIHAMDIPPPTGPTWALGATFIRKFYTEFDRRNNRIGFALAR
In short: (§1)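 Partially purified human renal renin with human angiotensinogen partially purified from volunteer plasma (ammonium sulfate fractionation, DEAE-Sephacel). Final mix: 50 mM phosphate pH 7.0, 3 mM EDTA, 3 mM 8-hydroxyquinoline, 0.5 mM PMSF, 0.1% azide, 0.1% BSA, 1% DMSO. Incubation 120 min at 30 °C, stopped on ice. Angiotensin I measured by radioimmunoassay; percent inhibition of vehicle control rate.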

Renin (Sus scrofa) = assay: Inhibitory activity against porcine renin
Renin (Homo sapiens) [1] = molecular target: T2, Renin (Homo sapiens) (UniProt P00797); assay: Ratio of inhibitory activity of porcine renin to that of human renin; details: Sus scrofa
T2 sequence (whole entry): T1 sequence (P00797 whole entry)

Renin (Homo sapiens) [2] = molecular target: T2, Renin (Homo sapiens); assay: Tested for inhibition against human renin at a concentration of 100 uM
In short: as §1, with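 “DMSO. […]” for “DMSO.”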

Renin (Homo sapiens) [3] = molecular target: T2, Renin (Homo sapiens); assay: Tested for inhibition against human renin at a concentration of 100 uM; Inactive
In short: as §1, with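 “DMSO. […]” for “DMSO.”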

Renin (Homo sapiens) [4] = molecular target: T2, Renin (Homo sapiens); assay: Tested for inhibition against human renin at a concentration of 10 uM
In short: as §1, with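 “DMSO. […]” for “DMSO.”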

Renin (Homo sapiens) [5] = molecular target: T2, Renin (Homo sapiens); assay: Tested for inhibition against human renin at a concentration of 1 uM
In short: as §1, with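 “DMSO. […]” for “DMSO.”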

| Compound | IC50 (Renin) | inhibition (Renin (Homo sapiens) [2]) | further results |
| --- | --- | --- | --- |
| CCC(C)CN[C@@H]1CCC(=O)N([C@@H](CCCCN)C(=O)NC(Cc2c[nH]c3ccccc23)C(=O)NCCC(C)C)C(=O)[C@@H](Cc2ccccc2)NC1=O (stereo in doubt) | 130 nM |  |  |
| CC(C)CCNC(=O)C(Cc1c[nH]c2ccccc12)NC(=O)[C@H](CCCCN)N1C(=O)CC[C@@H](NCC(C)(C)C)C(=O)N[C@H](Cc2ccccc2)C1=O (stereo in doubt) | 63 nM |  | IC50 (Renin (Sus scrofa)): 7100 nM; Ratio (Renin (Homo sapiens) [1]): 113 |
| CCNC(=O)[C@H](CC(C)C)NC(=O)C(Cc1c[nH]c2ccccc12)NC(=O)[C@H](CCCCN)N1C(=O)CC[C@@H](NC(=O)OCc2ccccc2)C(=O)N[C@H](Cc2ccccc2)C1=O (stereo in doubt) | 850 nM |  |  |
| CC(=O)NCSC[C@@H]1NC(=O)[C@@H](CC(C)C)NC(=O)C(Cc2c[nH]c3ccccc23)NC(=O)[C@@H](CSCNC(C)=O)NC(=O)[C@H](Cc2ccccc2)NC1=O (stereo in doubt) |  | 56% |  |
| COC(=O)[C@H](CC(C)C)NC(=O)C(Cc1c[nH]c2ccccc12)NC(=O)[C@@H](CCCCN)N1C(=O)C[C@H](NC(=O)OCc2ccccc2)C(=O)N[C@H](Cc2ccccc2)C1=O (stereo in doubt) |  | 32% |  |
| CC(=O)NCSC[C@H]1NC(=O)[C@H](Cc2ccccc2)NC(=O)CN(C)C(=O)[C@@H](CC(C)C)NC(=O)C(Cc2c[nH]c3ccccc23)NC1=O (stereo in doubt) |  |  | inhibition (Renin (Homo sapiens) [3]): inactive |
| CC(C)(C)CNC(=O)C(Cc1c[nH]c2ccccc12)NC(=O)[C@H](CCCCN)N1C(=O)CC[C@@H](NC(=O)OCc2ccccc2)C(=O)N[C@H](Cc2ccccc2)C1=O (stereo in doubt) | 1700 nM |  |  |
| CC(C)CCNC(=O)C(Cc1c[nH]c2ccccc12)NC(=O)[C@H](CCCCN)N1C(=O)CC[C@@H](NCc2c[nH]c3ccccc23)C(=O)N[C@H](Cc2ccccc2)C1=O (stereo in doubt) | 1900 nM |  |  |
| CC(C)(C)OC(=O)N[C@@H]1CCC(=O)N([C@@H](CCCCN)C(N)=O)C(=O)[C@@H](Cc2ccccc2)NC1=O |  |  | inhibition (Renin (Homo sapiens) [3]): inactive |
| COC(=O)[C@H](CCSC)NC(=O)[C@H](CC(C)C)NC(=O)C(Cc1c[nH]c2ccccc12)NC(=O)[C@H](CS)NC(=O)[C@H](Cc1ccccc1)NC(=O)[C@H](CS)NC(=O)OC(C)(C)C (stereo in doubt) |  | 22% |  |
| COC(=O)[C@H](CC(C)C)NC(=O)C(Cc1c[nH]c2ccccc12)NC(=O)[C@@H](CCCN)N1C(=O)C[C@H](NC(=O)OCc2ccccc2)C(=O)N[C@H](Cc2ccccc2)C1=O (stereo in doubt) |  |  | inhibition (Renin (Homo sapiens) [3]): inactive |
| COC(=O)[C@H](CC(C)C)NC(=O)C(Cc1c[nH]c2ccccc12)NC(=O)[C@H](CCCN)N1C(=O)CC[C@H](NC(=O)OCc2ccccc2)C(=O)N[C@@H](Cc2ccccc2)C1=O (stereo in doubt) |  | 42% |  |
| CC(Cc1c[nH]c2ccccc12)NC(=O)[C@H](CCCCN)N1C(=O)CC[C@@H](NC(=O)OC(C)(C)C)C(=O)N[C@H](Cc2ccccc2)C1=O (some centres not stated) |  | 33% |  |
| CC(C)C[C@H]1NC(=O)C(Cc2c[nH]c3ccccc23)NC(=O)[C@@H](CCCCN)N(C(=O)[C@@H](N)Cc2ccccc2)C1=O (stereo in doubt) |  |  | inhibition (Renin (Homo sapiens) [3]): inactive |
| CC[C@@H](C)[C@H](NC(=O)C(Cc1c[nH]c2ccccc12)NC(=O)[C@H](CCCCN)N1C(=O)CC[C@@H](NC(=O)OCc2ccccc2)C(=O)N[C@H](Cc2ccccc2)C1=O)C(=O)NC (stereo in doubt) | 810 nM |  |  |
| CC(C)CCNC(=O)C(Cc1c[nH]c2ccccc12)NC(=O)[C@H](CCCCN)N1C(=O)CC[C@@H](NC(=O)OC(C)(C)C)C(=O)N[C@H](Cc2ccccc2)C1=O (stereo in doubt) | 210 nM |  | IC50 (Renin (Sus scrofa)): 8500 nM; Ratio (Renin (Homo sapiens) [1]): 40.4 |
| CCC(Cc1c[nH]c2ccccc12)NC(=O)[C@H](CCCCN)N1C(=O)CC[C@@H](NC(=O)OC(C)(C)C)C(=O)N[C@H](Cc2ccccc2)C1=O (some centres not stated) |  | 41% |  |

| Compound | IC50 (Renin) | inhibition (Renin (Homo sapiens) [2]) | further results |
| --- | --- | --- | --- |
| COC(=O)C(Cc1c[nH]c2ccccc12)NC(=O)[C@H](CCCCN)N1C(=O)CC[C@@H](NC(=O)OCc2ccccc2)C(=O)N[C@H](Cc2ccccc2)C1=O (stereo in doubt) |  | 69.2% |  |
| CC(C)C[C@H]1NC(=O)C(Cc2c[nH]c3ccccc23)NC(=O)[C@@H](CCCCN)N(C(=O)[C@H](Cc2ccccc2)NC(=O)OCc2ccccc2)C1=O (stereo in doubt) |  |  | inhibition (Renin (Homo sapiens) [3]): inactive |
| COC(=O)[C@@H](CCSC)NC(=O)[C@H](CC(C)C)NC(=O)C(Cc1c[nH]c2ccccc12)NC(=O)[C@H](CCCCN)N1C(=O)CC[C@@H](NC(=O)OCc2ccccc2)C(=O)N[C@H](Cc2ccccc2)C1=O (stereo in doubt) | 290 nM |  |  |
| CC(C)CCNC(=O)C(Cc1c[nH]c2ccccc12)NC(=O)[C@H](CCCCN)N1C(=O)CC[C@@H](NC(=O)COc2ccccc2)C(=O)N[C@H](Cc2ccccc2)C1=O (stereo in doubt) | 430 nM |  | IC50 (Renin (Sus scrofa)): 8200 nM; Ratio (Renin (Homo sapiens) [1]): 19.2 |
| COC(=O)[C@H](CC(C)C)NC(=O)C(Cc1c[nH]c2ccccc12)NC(=O)[C@H](CCCCN)N1C(=O)CSC[C@@H](NC(=O)OCc2ccccc2)C(=O)N[C@H](Cc2ccccc2)C1=O (stereo in doubt) |  | 53% |  |
| CC(=O)NCSC[C@H]1NC(=O)[C@H](Cc2ccccc2)NC(=O)[C@@H]2CCCN2C(=O)[C@@H](CC(C)C)NC(=O)C(Cc2c[nH]c3ccccc23)NC1=O (stereo in doubt) |  | 38% |  |
| COC(=O)[C@@H]1CCCN1C(=O)[C@H](CC(C)C)NC(=O)C(Cc1c[nH]c2ccccc12)NC(=O)[C@H](CCCCN)N1C(=O)CC[C@@H](NC(=O)OCc2ccccc2)C(=O)N[C@H](Cc2ccccc2)C1=O (stereo in doubt) |  |  | inhibition (Renin (Homo sapiens) [4]): 76% |
| CNC(=O)[C@H](CC(C)C)NC(=O)C(Cc1c[nH]c2ccccc12)NC(=O)[C@H](CCCCN)N1C(=O)CC[C@@H](NC(=O)OCc2ccccc2)C(=O)N[C@H](Cc2ccccc2)C1=O (stereo in doubt) | 340 nM |  |  |
| COC(=O)C(CCSC)NC(=O)[C@H](CC(C)C)NC(=O)C(Cc1c[nH]c2ccccc12)NC(=O)[C@H](CCCCN)N1C(=O)CC[C@@H](NC(=O)OCc2ccccc2)C(=O)N[C@H](Cc2ccccc2)C1=O (stereo in doubt) | 450 nM |  |  |
| COC(=O)[C@@H](NC(=O)C(Cc1c[nH]c2ccccc12)NC(=O)[C@H](CCCCN)N1C(=O)CC[C@@H](NC(=O)OCc2ccccc2)C(=O)N[C@H](Cc2ccccc2)C1=O)C1CCCCC1 (stereo in doubt) |  | 67% |  |
| CC(=O)NCSC[C@H]1NC(=O)[C@H](Cc2ccccc2)NC(=O)CNC(=O)[C@@H](CC(C)C)NC(=O)C(Cc2c[nH]c3ccccc23)NC1=O (stereo in doubt) |  |  | inhibition (Renin (Homo sapiens) [3]): inactive |
| COC(=O)[C@H](CC(C)C)NC(=O)C(Cc1c[nH]c2ccccc12)NC(=O)[C@@H]1CCC(=O)N[C@H](CCCCNC(=O)OCc2ccccc2)C(=O)N[C@@H](Cc2ccccc2)C(=O)N1 (stereo in doubt) |  |  | inhibition (Renin (Homo sapiens) [3]): inactive |
| CC(C)CCNC(=O)C(Cc1c[nH]c2ccccc12)NC(=O)[C@H](CCCCN)N1C(=O)CC[C@@H](NC(C)C)C(=O)N[C@H](Cc2ccccc2)C1=O (stereo in doubt) |  | 93% | inhibition (Renin (Homo sapiens) [5]): 30% |
| COC(=O)[C@H](CCCCN)N1C(=O)CC[C@@H](NC(=O)OC(C)(C)C)C(=O)N[C@H](Cc2ccccc2)C1=O |  |  | inhibition (Renin (Homo sapiens) [3]): inactive |
| CC(C)(C)OC(=O)N[C@@H]1CCC(=O)N([C@@H](CCCCN)C(=O)NCCc2c[nH]c3ccccc23)C(=O)[C@@H](Cc2ccccc2)NC1=O |  | 79% |  |
| CC(C)CCNC(=O)C(Cc1c[nH]c2ccccc12)NC(=O)[C@H](CCCCN)N1C(=O)CC[C@@H](N)C(=O)N[C@H](Cc2ccccc2)C1=O (stereo in doubt) | 710 nM |  | IC50 (Renin (Sus scrofa)): 46000 nM; Ratio (Renin (Homo sapiens) [1]): 64.7 |
